Reference: ChEMBL document CHEMBL1147285, “A mammalian cell agar-diffusion assay for the detection of toxic compounds” (J Nat Prod, 1989)
Calls of active or inactive are those of the source. No cut-off for these calls is given here.

Key:
[1] = tested on: HT-29; assay: Antiproliferative activity against human HT-29 cells at 0.01 ug after 48 hrs by two-layer agar-diffusion method; assay type: functional; conditions: for zone of inhibition at 0.01 µg/disc: read-out: IZ
Outline: (§1)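 Compound (0.01-10 µg) spotted on Si gel pieces, air-dried, placed face down on 1.5% Noble agar in PBS-growth medium (20:80) for 60 min diffusion. After removal, cells (2 X 10^6/ml) in 0.3% low-temperature agarose overlaid; 48 h incubation. Cytotoxic zones shown by MTT (5 mg/ml in growth medium) over agarose; absence of zone scored as not detected.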

[2] = tested on: P388; assay: Antiproliferative activity against mouse P388 cells at 0.1 ug after 48 hrs by two-layer agar-diffusion method; assay type: functional; conditions: read-out: IZ; outline: as §1
[3] = tested on: P388; assay: Antiproliferative activity against mouse P388 cells at 1 ug after 48 hrs by two-layer agar-diffusion method; assay type: functional; conditions: read-out: IZ; outline: as §1
[4] = tested on: P388; assay: Antiproliferative activity against mouse P388 cells at 0.01 ug after 48 hrs by two-layer agar-diffusion method; assay type: functional; conditions: for zone of inhibition at 0.01 µg/disc: read-out: IZ; outline: as §1
[5] = tested on: HT-29; assay: Antiproliferative activity against human HT-29 cells at 1 ug after 48 hrs by two-layer agar-diffusion method; assay type: functional; conditions: for zone of inhibition at 1 µg/disc: read-out: IZ; outline: as §1
[6] = tested on: HT-29; assay: Antiproliferative activity against human HT-29 cells at 0.1 ug after 48 hrs by two-layer agar-diffusion method; assay type: functional; conditions: for zone of inhibition at 0.1 µg/disc: read-out: IZ; outline: as §1
[7] = tested on: P388; assay: Antiproliferative activity against mouse P388 cells after 48 hrs by MTT assay; assay type: functional, cell-based; conditions: P388, 48 h
Outline: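 Uncloned P-388 in RPMI 1640 + 10% horse serum, gentamicin 50 µg/ml; 200-µl cultures at 1 X 10' cells/ml with or without drug, 48 h exposure. MTT (5 mg/ml in medium, 75 µl) added for 90 min, formazan read at 570 nm; absorbance normalized to untreated wells; IC50 by linear regression of logit-transformed data.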

[8] = tested on: HT-29; assay: Antiproliferative activity against human HT-29 cells after 96 hrs by MTT assay; assay type: functional, cell-based; conditions: HT-29, 96 h
[9] = tested on: HT-29; assay: Antiproliferative activity against human HT-29 cells at 10 ug after 48 hrs by two-layer agar-diffusion method; assay type: functional, cell-based; outline: as §1

SMILES | Activity [1] | zone of inhibition at 0.1 µg/disc [2] [mm] | zone of inhibition at 1 µg/disc [3] [mm] | zone of inhibition at 0.01 µg/disc [4] [mm] | zone of inhibition at 1 µg/disc [5] [mm] | zone of inhibition at 0.1 µg/disc [6] [mm] | IC50 [7] [nM] | IC50 [8] [nM] | Activity [4] | Activity [5] | Activity [6] | Activity [9] | zone of inhibition at 0.01 µg/disc [1] [mm]
CC[C@H]1CN2CCc3cc(OC)c(OC)cc3[C@@H]2C[C@@H]1C[C@H]1NCCc2cc(OC)c(OC)cc21 [EMETINE] | inactive | 40 | > 40 | 20 | 35 | 25 | 7 | 33 |  |  |  |  | 
O=c1[nH]cc(F)c(=O)[nH]1 [FLUOROURACIL] | inactive | 15 | > 40 |  |  |  | 609 | 690 | inactive | inactive | inactive | inactive | 
CN(Cc1cnc2nc(N)nc(N)c2n1)c1ccc(C(=O)N[C@@H](CCC(=O)O)C(=O)O)cc1 [METHOTREXATE] | inactive | 27.5 | 40 |  |  |  | 66 | 4400 | inactive | inactive | inactive | inactive | 
CO[C@@]12[C@H](COC(N)=O)C3=C(C(=O)C(C)=C(N)C3=O)N1C[C@@H]1N[C@@H]12 [MITOMYCIN] | inactive | 5 | 25 |  | 10 |  | 3000 | 99 | inactive |  | inactive |  | 
CO[C@H](C(=O)[C@@H](O)[C@@H](C)O)[C@@H]1Cc2cc3cc(O[C@H]4C[C@@H](O[C@@H]5C[C@@H](O)[C@H](O)[C@@H](C)O5)[C@H](O)[C@@H](C)O4)c(C)c(O)c3c(O)c2C(=O)[C@H]1O[C@H]1C[C@@H](O[C@@H]2C[C@@H](O)[C@@H](O[C@@H]3C[C@](C)(O)[C@H](O)[C@@H](C)O3)[C@@H](C)O2)[C@H](O)[C@@H](C)O1 [PLICAMYCIN] | inactive | 15 | 30 |  | 25 | 15 | 111 | 33 | inactive |  |  |  | 
COc1cc([C@@H]2c3cc4c(cc3[C@H](O)[C@H]3COC(=O)[C@H]23)OCO4)cc(OC)c1OC [PODOFILOX] |  | 32.5 | 40 | 12.5 | > 40 | > 40 | 5.9 | 11 |  |  |  |  | 25
Nc1nc2[nH]cnc2c(=S)[nH]1 [THIOGUANINE] | inactive | > 40 | > 40 | > 40 |  |  | 300 | 1240 |  | inactive | inactive | inactive | 
CC[C@]1(O)C[C@@H]2CN(CCc3c([nH]c4ccccc34)[C@@](C(=O)OC)(c3cc4c(cc3OC)N(C)[C@H]3[C@@](O)(C(=O)OC)[C@H](OC(C)=O)[C@]5(CC)C=CCN6CC[C@]43[C@@H]65)C2)C1 [VINBLASTINE] |  | 32.5 | > 40 | 12.5 | 40 | 25 | 0.7 | 4 |  |  |  |  | 10
CC[C@]1(O)C[C@H]2CN(CCc3c([nH]c4ccccc34)[C@@](C(=O)OC)(c3cc4c(cc3OC)N(C=O)[C@H]3[C@@](O)(C(=O)OC)[C@H](OC(C)=O)[C@]5(CC)C=CCN6CC[C@]43[C@@H]65)C2)C1 [VINCRISTINE] | inactive | 32.5 | > 40 | 12.5 | 30 | 15 | 1.2 | 7 |  |  |  |  | 
